NCF1 inh = blocks human p47phox regulatory protein of NADPH oxidases; P14598; p47phox/p22phox peptide binding, fluorescence polarization, 2 h; inhibition, % at 24.7 µM; 220,000 compounds, 0.53% hits; AID 1274;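 active = inhibition above about 30%, limit read from the data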;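 note: 0% = p47phox with labelled peptide and 100% = labelled peptide alone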
ABCB1 inh = blocks JC-1 efflux by human ABCB1 transporter; P08183; CCRF-Adr cells, flow cytometry; inhibition, % at 6.6 µM; 190,000 compounds, 0.067% hits; in the data active = inhibition above about 40%;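 note: 0% = vehicle and 100% = reference inhibitor; higher value means more JC-1 retained so stronger ABCB1 efflux block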
Target sequence (P08183 whole entry, looked up): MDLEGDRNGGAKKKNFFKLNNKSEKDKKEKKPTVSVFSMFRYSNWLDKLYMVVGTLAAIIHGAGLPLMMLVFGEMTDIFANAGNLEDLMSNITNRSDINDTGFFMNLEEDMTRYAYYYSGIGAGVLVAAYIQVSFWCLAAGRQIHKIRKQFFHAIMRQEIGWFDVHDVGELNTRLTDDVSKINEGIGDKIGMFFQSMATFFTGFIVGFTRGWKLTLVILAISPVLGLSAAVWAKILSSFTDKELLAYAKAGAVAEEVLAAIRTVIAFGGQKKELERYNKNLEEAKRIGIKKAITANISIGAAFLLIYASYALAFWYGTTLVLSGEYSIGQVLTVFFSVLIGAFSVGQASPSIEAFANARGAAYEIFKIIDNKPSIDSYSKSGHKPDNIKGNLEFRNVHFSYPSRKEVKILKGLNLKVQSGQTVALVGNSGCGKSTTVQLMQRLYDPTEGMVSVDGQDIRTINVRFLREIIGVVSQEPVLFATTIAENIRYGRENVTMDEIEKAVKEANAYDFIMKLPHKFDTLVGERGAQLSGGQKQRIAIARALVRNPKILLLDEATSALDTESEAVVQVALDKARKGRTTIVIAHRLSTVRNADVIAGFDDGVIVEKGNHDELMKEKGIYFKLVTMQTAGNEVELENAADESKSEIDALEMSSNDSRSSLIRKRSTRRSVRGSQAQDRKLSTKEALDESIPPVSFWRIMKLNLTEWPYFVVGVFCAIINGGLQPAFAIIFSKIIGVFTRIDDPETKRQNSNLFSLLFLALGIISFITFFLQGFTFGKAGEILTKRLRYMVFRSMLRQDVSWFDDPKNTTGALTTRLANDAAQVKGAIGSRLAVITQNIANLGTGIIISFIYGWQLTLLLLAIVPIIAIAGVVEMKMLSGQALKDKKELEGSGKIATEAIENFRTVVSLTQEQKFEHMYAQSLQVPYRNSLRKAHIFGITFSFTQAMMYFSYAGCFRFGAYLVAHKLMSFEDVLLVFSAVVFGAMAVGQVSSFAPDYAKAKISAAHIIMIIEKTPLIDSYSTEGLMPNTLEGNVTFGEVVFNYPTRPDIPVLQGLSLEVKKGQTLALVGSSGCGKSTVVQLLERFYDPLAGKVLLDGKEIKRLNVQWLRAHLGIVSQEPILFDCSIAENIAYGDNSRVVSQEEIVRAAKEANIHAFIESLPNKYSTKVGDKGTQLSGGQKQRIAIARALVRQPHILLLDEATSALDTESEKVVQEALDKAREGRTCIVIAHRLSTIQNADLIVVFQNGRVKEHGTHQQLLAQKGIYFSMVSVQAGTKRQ
Diaph act CS = counter-screen for diaphorase-based assays: diaphorase activators and chemical reducers | Diaphorase/resazurin coupled assay, resorufin fluorescence, 16 min; active compounds read high; 1 = vehicle wells, 0 = NADH-free wells | activation factor at 20 µM | 190,000 compounds, 0.005% hits | AID 1229;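 active = diaphorase activity raised at least twofold by the compound at 20 µM; inactive = activation factor below 2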
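System – purified diaphorase enzyme from Clostridium kluyveri · Input – enzyme 0.07 U/mL final · Also added – final NADH 0.114 mM, resazurin 0.1 mM · Measured by – fluorescence of resorufin, 544 nm excitation, 590 nm emission · Timing – 16 min enzyme reaction, ambient temperature · Measure – resorufin increase flagging diaphorase activators or reducers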
Diaph inh CS = counter-screen for diaphorase-based assays: diaphorase inhibitors and chemical oxidizers; AID 1217; 190,000 compounds, 0.69% hits; diaphorase resazurin-to-resorufin fluorescence, NADH, 16 min; bacterial (C. kluyveri) enzyme, not human; inhibition, % at 20 µM;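 active = primary screen inhibition at 20 µM above a set limit, cut at about 50% in these data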;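 note: plate controls were DMSO with full reaction for no effect and wells lacking NADH for full effect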
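Test system: bacterial diaphorase enzyme (C. kluyveri); Quantity: 0.14 U/mL diaphorase, enzyme working solution; Times: reaction incubation of 16 min at room temperature; Measured by: fluorescence of resorufin formed from resazurin, Ex 544/Em 590 nm; Benchmarks: positive control minus NADH, DMSO neutral control.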
Efa HMGR inh = blocks class II HMG-CoA reductase of Enterococcus faecalis | 190,000 compounds, 0.41% hits | purified E. faecalis HMGR, NADPH absorbance 340 nm kinetic | inhibition, % at 10 µM;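 active = inhibition above a set limit, the median over all tested compounds plus 3 SD, cut at about 9.5% in these data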;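 note: enzyme runs in reverse so mevalonate oxidation gives rising NADPH absorbance; 0% = complete reaction with DMSO and 100% = background rate lacking mevalonate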
ABCG2 inh = blocks JC-1 efflux by human ABCG2 transporter; Q9UNQ0; IgMXP3 cells, flow cytometry; inhibition, % at 6.6 µM; 190,000 compounds, 0.1% hits; AID 1325;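 active = inhibition above 80%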;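 note: 0% = DMSO and 100% = nicardipine control wells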
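material = IgMXP3 (ABCG2) plus far-red-tagged CCRF-Adr (ABCB1) cells | amount = 3 million cells/mL, equal mix of both lines | also added = JC-1 transporter substrate | dosing = one concentration, 6.6 µM final | schedule = 10 min at 25 °C | measured by = flow cytometric JC-1 green MFI at 530 nm | read-out basis = percent efflux inhibition, scaled nicardipine 100% to DMSO 0%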
Active calls of the source: *. Only some compounds are listed: those with a hit (about 1.6% of all), similar ones and a draw of the others.

Screening O=C(Nc1nc(-c2ccc3ccccc3c2)cs1)c1ccc(N2C(=O)CCC2=O)cc1 returned NCF1 inh -5, ABCB1 inh 0, Diaph act CS 1, Diaph inh CS 2, Efa HMGR inh -4 and ABCG2 inh 7.
Screening COc1ccc(Cn2c(C)c(C)c(C#N)c2NC(=O)Nc2ccc(Cl)cc2)cc1 returned NCF1 inh -12, ABCB1 inh 0, Diaph act CS 0.9, Diaph inh CS 14, Efa HMGR inh 11* and ABCG2 inh 0.
For COc1ccc(N(C(=O)Cn2nnc(-c3ccc(Cl)cc3)n2)C(C(=O)NCC2CCCO2)c2ccncc2)cc1 (stereo unspecified) the results were NCF1 inh -2, ABCB1 inh 0, Efa HMGR inh 5 and ABCG2 inh 6.
CN(C)c1cccc2c(C=C(C#N)C#N)ccc(N(C)C)c12 was read as NCF1 inh -10, ABCB1 inh 4, Diaph act CS 0.4, Diaph inh CS 62*, Efa HMGR inh -3 and ABCG2 inh 16.
`O=C1C2C3C=CC(C2C(=O)N1c1ccc(O)cc1)C1C2C(=O)N(c4ccc(O)cc4)C(=O)C2C31` (stereo unspecified) gave NCF1 inh 34*.
`CCO[C@@H]1OC(C(=O)N2CCN(Cc3ccc4c(c3)OCO4)CC2)=C[C@H](c2cn(C(C)=O)c3ccccc23)[C@H]1CCCO` gave NCF1 inh -6, ABCB1 inh 7, Diaph act CS 0.4, Diaph inh CS 56*, Efa HMGR inh 0 and ABCG2 inh 6.
CCC(C)(C)n1nnnc1C(c1ccc(OC)c(OC)c1)N1CCN(c2cccc(OC)c2)CC1 (stereo unspecified) was read as NCF1 inh -5, ABCB1 inh 1, Diaph act CS 0.8, Diaph inh CS 23, Efa HMGR inh 0 and ABCG2 inh 1.
`CCc1ccc2c(c1)c(N=NC1=NC(=O)CS1)c(O)n2CC` gave NCF1 inh -34, ABCB1 inh 0, Diaph act CS 0.2, Diaph inh CS 79*, Efa HMGR inh 2 and ABCG2 inh 0.
COC(=O)c1ccc2c(=O)n(Cc3ccco3)c(SCC(=O)Nc3ccccc3Cl)nc2c1 was read as NCF1 inh 46*, ABCB1 inh 1, Diaph act CS 0.9, Diaph inh CS 15, Efa HMGR inh -8 and ABCG2 inh 2.
For COC(=O)CCSc1cc(NCCOC(C)=O)c([N+](=O)[O-])c2nonc12 the results were NCF1 inh 1, ABCB1 inh 4, Diaph act CS 0.8, Diaph inh CS 25, Efa HMGR inh 1 and ABCG2 inh 58.
For C/C(CC(=O)NC(C)(C)C)=N\NC(=O)COc1ccc(C)cc1Br the results were NCF1 inh 2, ABCB1 inh 0, Diaph act CS 0.9, Diaph inh CS 11, Efa HMGR inh -4 and ABCG2 inh 3.
Screening CN(C)c1ccc(NC(=O)Nc2cccc3ccccc23)cc1 returned NCF1 inh -1, ABCB1 inh 0, Diaph act CS 0.9, Diaph inh CS 13, Efa HMGR inh -7 and ABCG2 inh 1.
Cc1oc2c(c1C(=O)O)C(=O)c1ccccc1C2=O was read as NCF1 inh -5, ABCB1 inh 0, Diaph act CS 0.9, Diaph inh CS 7, Efa HMGR inh -2 and ABCG2 inh 8.
Screening CCN1C(=O)/C(=C\c2nc3ccccc3c(=O)n2-c2ccccc2)c2ccccc21 returned NCF1 inh 0, ABCB1 inh 3, Diaph act CS 0.6, Diaph inh CS 40, Efa HMGR inh 0 and ABCG2 inh 2.
Screening Nc1cc2nn(-c3ccccc3)nc2cc1Cl returned NCF1 inh -7, ABCB1 inh 0, Diaph act CS 0.2, Diaph inh CS 81*, Efa HMGR inh -3 and ABCG2 inh 0.
Screening Cc1sc2ncnc(SCC(=O)NC(C)C(C)C)c2c1C (stereo unspecified) returned NCF1 inh -34, ABCB1 inh 1, Diaph act CS 0.8, Diaph inh CS 18, Efa HMGR inh 0 and ABCG2 inh 19.
C#CCOCCOCCOCCNc1nc(N2CCOCC2)nc(N2CCN(C(=O)[C@H](Cc3cc4ccccc4[nH]3)n3cc([C@@H](N)C(C)CC)nn3)CC2)n1 (stereo partly specified) was read as NCF1 inh 1, ABCB1 inh -1, Diaph act CS 1, Diaph inh CS 3, Efa HMGR inh -1 and ABCG2 inh -1.
Screening CCOC(=O)c1cccc(NC(=O)COc2ccc([N+](=O)[O-])cc2)c1 returned NCF1 inh -1, ABCB1 inh 1, Diaph act CS 1, Diaph inh CS 5, Efa HMGR inh -4 and ABCG2 inh 4.
Screening Cc1c(C(=O)c2ccc(Cl)cc2[N+](=O)[O-])c2ccccn2c1CCC#N returned NCF1 inh -17, ABCB1 inh 2, Diaph act CS 0.4, Diaph inh CS 64*, Efa HMGR inh -1 and ABCG2 inh 8.
Screening Cc1csc(-c2cccnc2)n1 returned NCF1 inh 2, ABCB1 inh 0, Diaph act CS 1, Diaph inh CS -2, Efa HMGR inh 3 and ABCG2 inh 1.
COc1cc(/C=N/c2oc(-c3ccccc3)cc2C#N)ccc1O was read as NCF1 inh -42, ABCB1 inh 0, Diaph act CS 0.8, Diaph inh CS 22, Efa HMGR inh 10* and ABCG2 inh -1.
`Cc1cccc(NC(=O)CN2CCSc3ccccc32)c1` gave NCF1 inh -4, ABCB1 inh 1, Diaph act CS 0.9, Diaph inh CS 7, Efa HMGR inh 13* and ABCG2 inh 2.
CSC1=NSC2=NC(=O)/C(=C\c3cccs3)C(=N)N12 was read as NCF1 inh -18, ABCB1 inh 1, Diaph act CS 0.9, Diaph inh CS 11, Efa HMGR inh -4 and ABCG2 inh 78.
`CCC(=O)Nc1ccc(/C(C)=N\NS(=O)(=O)c2ccc(C)cc2)cc1` gave NCF1 inh 170*, ABCB1 inh 0, Diaph act CS 1, Diaph inh CS 0, Efa HMGR inh -3 and ABCG2 inh 1.
Cc1nn(CCC(=O)NNC(=S)Nc2ccc([N+](=O)[O-])cc2)c(C)c1[N+](=O)[O-] was read as NCF1 inh -9, ABCB1 inh -1, Diaph act CS 0.1, Diaph inh CS 86*, Efa HMGR inh -15 and ABCG2 inh 1.
